Assay results as given in ChEMBL document CHEMBL3808291, “Bifunctional Peptide-Based Opioid Agonist-Nociceptin Antagonist Ligands for Dual Treatment of Acute and Neuropathic Pain” (J Med Chem, 2016).
Active and inactive are the calls of the source. Numbered stars: 1 amine (or outer) side, 2 acyl side, 3 side chain; on linkers, the order of the positions; unused ones are H or OH. Square brackets hold non-standard residues; d marks the D form. Peptide text beside a SMILES is read from it. X1 = O=C1[C@@H](N[*:1])Cc2ccccc2CN1CCC(=O)[*:2]; Dmt = Cc1cc(O)cc(C)c1C[C@H](N)C(=O)O

Key:
Mus musculus [1] = assay: Antiallodynic activity in albino Swiss CD1 IGS mouse model of streptozocin-induced type1 diabetic neuropathic pain assessed as increase in mechanical threshold for paw withdrawal at 0.005 nmol, it administered on day 10 after STZ injection measured at 30 mins post dose by Von Frey test; format: functional, organism-based
Outline: (§1)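 Male CD-1 mice (30–35 g). CCI: sciatic constriction injury, tested on days 7–16 after surgery. STZ diabetes: single ip streptozocin 200 mg/kg; mice with glucose >300 mg/dL included, tested on day 10. Drug in water for injection, given it (5 µL, L5–L6 lumbar puncture) to conscious mice. von Frey (cutoff 6 g) or cold plate (2 °C, 30 s cutoff, paw lift) at 30, 90, 180 min; 6–8 mice/group.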

[2] = Passive permeability of compound at 500 uM after 4 hrs by BBB-PAMPA; format: ADME; settings: read-out: permeability
Outline: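 BBB-PAMPA with porcine brain polar lipids; compound at 500 µM in donor compartment in system solution containing 20% 1-propanol; 4 h at room temperature in humidified box, 25 µm unstirred water layer. Quantified by RP-HPLC, identity by MALDI-TOF; effective permeability and % transport calculated.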

Mus musculus [3] = assay: Antinociceptive activity in C57BL6 mouse model of acute pain assessed as increase in withdrawal latency from radiant heat source at 31 to 61 nmol/kg, iv measured after 180 to 240 mins by tail flick assay relative to control; format: functional
Outline: (§2)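 Male C57BL6 mice (20–25 g); compound or saline given iv into tail vein (po also tested). Radiant heat on ventral tail, latency to withdrawal/shaking recorded at baseline and 5, 15, 30, 60, 120 min (later points also reported); normalized as %MPE; 8–10 mice per group.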

Mus musculus [4] = assay: Antinociceptive activity in C57BL6 mouse model of acute pain assessed as increase in withdrawal latency from radiant heat source at 61 to 196 nmol/kg, po measured after 5 to 120 mins by tail flick assay relative to control; format: functional; outline: as §2
Mus musculus [5] = assay: Antiallodynic activity in albino Swiss CD1 IGS mouse model of chronic constriction injury-induced neuropathic pain assessed as increase in mechanical threshold for paw withdrawal at 0.0005 nmol, it administered on day 7 to 16 after CCI surgery measured 180 mins post dose by Von Frey test; format: functional, organism-based; outline: as §1
Mus musculus [6] = assay: Antihyperalgesic activity in albino Swiss CD1 IGS mouse model of chronic constriction injury-induced neuropathic pain assessed as increase in paw withdrawal latency at 0.0005 nmol, it administered on day 7 to 16 after CCI surgery measured 180 mins post dose by cold plate test; format: functional, organism-based; outline: as §1
Mus musculus [7] = assay: Neurotoxicity in intrathecally dosed albino Swiss CD1 IGS mouse assessed as motor impairment measured after 15 to 120 mins post dose by rotarod test; format: toxicity, organism-based; settings: in vivo, icv_or_intrathecal
Outline: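 Intrathecal dosing (water for injection, 5 µL) to male CD-1 mice. After three training sessions, mice placed on accelerating rod (2 to 40 rpm over 300 s cutoff); tested 15 and 120 min after injection.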

Mus musculus [8] = assay: Antiallodynic activity in albino Swiss CD1 IGS mouse model of streptozocin-induced type1 diabetic neuropathic pain assessed as increase in mechanical threshold for paw withdrawal at 0.005 nmol, it administered on day 10 after STZ injection measured at 180 mins post dose by Von Frey test; format: functional, organism-based; outline: as §1
Mus musculus [9] = assay: Antihyperalgesic activity in albino Swiss CD1 IGS mouse model of streptozocin-induced type1 diabetic neuropathic pain assessed as increase in paw withdrawal latency at 0.005 nmol, it administered on day 10 after STZ injection measured at 180 mins post dose by […]; format: functional, organism-based; outline: as §1
Rattus norvegicus [10] = assay: Induction of respiratory depression in Sprague-Dawley rat at 6 nmol/kg, iv after 5 to 120 mins by plethysmography method; format: organism-based; settings: in vivo
Outline: (§3)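 Male Sprague–Dawley rats (250–350 g) with implanted catheter and intraperitoneal temperature transmitter, dosed iv at T0; 0.9% NaCl as control; N = 6/group. Whole-body barometric plethysmography, ~60 s records at −30, −15, −5, 5–120 min.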

Rattus norvegicus [11] = assay: Reduction in expiratory time in Sprague-Dawley rat at 6 nmol/kg, iv after 5 to 120 mins by plethysmography method; format: organism-based; settings: in vivo; outline: as §3
Rattus norvegicus [12] = assay: Reduction in tidal volume in Sprague-Dawley rat at 6 nmol/kg, iv after 5 to 120 mins by plethysmography method; format: organism-based; settings: in vivo; outline: as §3

CC[C@H](C)[C@H](NC(=O)[C@H](CCCNC(=N)N)NC(=O)[C@H](Cc1ccc(O)cc1)NC(=O)[C@H](Cc1ccc(O)cc1)NC(=O)[C@H](CCCNC(=N)N)NC(=O)CCN1Cc2ccccc2C[C@H](NC(=O)[C@@H](CCCNC(=N)N)NC(=O)[C@@H](N)Cc2c(C)cc(O)cc2C)C1=O)C(=O)N[C@@H](CCCCN)C(N)=O (H-[Dmt][dR][X1]RYYRIK-NH2)
Activity (Mus musculus [1]): Active | Papp at 4 h, 500 µM [2]: 0.11 ×10⁻⁶ cm/s | MPE (Mus musculus [3]): 100% | MPE (Mus musculus [4]): <5% | Activity (Mus musculus [5]): Active | Activity (Mus musculus [6]): Active | Activity (Mus musculus [7]): Non-toxic | Activity (Mus musculus [8]): inactive | Activity (Mus musculus [9]): Active | Activity (Rattus norvegicus [10]): Non-toxic | Activity (Rattus norvegicus [11]): Non-toxic | Activity (Rattus norvegicus [12]): Non-toxic
